Tm and folding enthalpy data for 76 sequences are collected here from the array DNA melting data of Ke et al. (doi:10.1101/2024.01.08.574731).

A short description of data set [1]: melting temperature; fluorescence melt of hairpins on a sequencing array, two-state fit, raised by 9.35 °C to match UV melts. To be noted: sodium 0.088 M. The essentials: (§1)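 Library hairpins on a sequenced MiSeq flow cell carried annealed Cy3 and quencher oligos, and their Cy3 fluorescence was imaged in 50 mM Na-HEPES pH 8.0 with 25 mM NaCl, in 2.5 °C steps up to 60 °C. Signals were normalised to Cy3 before quenching and to control constructs. Melting temperature and folding enthalpy were obtained from bootstrapped two-state fits, combined by inverse-variance weighting across four replicates, and the fitted temperatures were then raised by 9.35 °C to match UV melts.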

Data set [2] is described as follows: folding enthalpy; higher = less favourable; fluorescence melt of hairpins on a sequencing array, two-state fit. To be noted: sodium 0.088 M. The essentials: as §1

In the case of GATCAGGGAAACCCGATC ((((.((....)).)))), the Tm in data set [1] is 43 °C. Further, the folding enthalpy in data set [2] was -26.1 kcal/mol.
The matching figures for GATCAGGGAAACCTGATC (((((((....))))))): 59 °C and -41.8 kcal/mol.
On to GATCAGGTCCTGATC ((((((...)))))), for which the Tm in data set [1] turned out to be 51.9 °C. Besides, in data set [2], the folding enthalpy is -35.2 kcal/mol.
The matching figures for GATCAGGTCGCTGATC ((((((....)))))): 53.3 °C and -43 kcal/mol.
GATCAGGTGACTGATC ((((((....)))))): the Tm in data set [1] amounted to 54.9 °C. Also, in data set [2], the folding enthalpy was -46.4 kcal/mol.
For GATCAGGTGGCTGATC ((((((....)))))) the same measures were 50.5 °C and -31.6 kcal/mol.
For GATCAGTACACTGATC ((((((....)))))) the same measures were 54.7 °C and -36.4 kcal/mol.
For GATCAGTACCCTGATC ((((((....)))))) the same measures were 49.4 °C and -35.6 kcal/mol.
With GATCAGTACCTGATC ((((((...)))))), in data set [1], the Tm came out at 48.9 °C. In data set [2], the folding enthalpy is -44.9 kcal/mol.
For GATCAGTATACTGATC ((((((....)))))) the same measures were 54.3 °C and -45 kcal/mol.
For the sequence GATCAGTCATCTGATC ((((((....)))))), the Tm in data set [1] is 51.1 °C. Also, in data set [2], the folding enthalpy is -35.4 kcal/mol.
For GATCAGTCCCTGATC ((((((...)))))) the same measures were 50.3 °C and -46.5 kcal/mol.
For GATCAGTCCTCTGATC ((((((....)))))) the same measures were 51.1 °C and -39.7 kcal/mol.
For GATCAGTCGGCTGATC ((((((....)))))) the same measures were 51.5 °C and -46.8 kcal/mol.
On to GATCAGTCTACTGATC ((((((....)))))), for which the Tm in data set [1] stood at 54.2 °C. Moreover, the folding enthalpy in data set [2] is -49.8 kcal/mol.
The matching figures for GATCAGTGCGCTGATC ((((((....)))))): 56.6 °C and -44.1 kcal/mol.
For GATCAGTGTGCTGATC ((((((....)))))) the same measures were 56.6 °C and -52.8 kcal/mol.
The matching figures for GATCAGTTATCTGATC ((((((....)))))): 52.1 °C and -34.2 kcal/mol.
GATCAGTTCTCTGATC ((((((....)))))): the Tm in data set [1] stood at 52.1 °C. Besides, in data set [2], the folding enthalpy was -42.1 kcal/mol.
The matching figures for GATCAGTTGACTGATC ((((((....)))))): 53.5 °C and -37.3 kcal/mol.
Consider GATCAGTTGCTGATC ((((((...)))))), for which, in data set [1], the Tm was found to be 48.8 °C. In data set [2], the folding enthalpy is -34.1 kcal/mol.
For GATCATAAGCATGATC ((((((....)))))) the same measures were 46.5 °C and -31.5 kcal/mol.
The matching figures for GATCATAAGTATGATC ((((((....)))))): 47.7 °C and -33.6 kcal/mol.
For GATCATACGGATGATC ((((((....)))))) the same measures were 47.1 °C and -39.6 kcal/mol.
For GATCATAGTATGATC ((((((...)))))), the Tm in data set [1] turned out to be 47.2 °C. In addition, the folding enthalpy in data set [2] was -35.6 kcal/mol.
For GATCATAGTGATGATC ((((((....)))))) the same measures were 47.3 °C and -36.5 kcal/mol.
For GATCATAGTTATGATC ((((((....)))))) the same measures were 48.2 °C and -40 kcal/mol.
As for GATCATATATATGATC ((((((....)))))), the Tm in data set [1] came to 48.8 °C. In addition, the folding enthalpy in data set [2] is -42 kcal/mol.
For GATCATATCCATGATC ((((((....)))))) the same measures were 47.4 °C and -35.8 kcal/mol.
For the sequence GATCATATGGATGATC ((((((....)))))), the Tm in data set [1] amounted to 46.1 °C. In addition, the folding enthalpy in data set [2] was -28.1 kcal/mol.
For GATCATATGTATGATC ((((((....)))))) the same measures were 48.6 °C and -41.6 kcal/mol.
For GATCATCACAATGATC ((((((....)))))) the same measures were 47.7 °C and -44.1 kcal/mol.
As for GATCATCACATGATC ((((((...)))))), the Tm in data set [1] was 49.1 °C. In addition, the folding enthalpy in data set [2] was -36.7 kcal/mol.
For GATCATCAGATGATC ((((((...)))))) the same measures were 44.5 °C and -35.1 kcal/mol.
The matching figures for GATCATCAGCATGATC ((((((....)))))): 45 °C and -22.3 kcal/mol.
For GATCATCAGGATGATC ((((((....)))))) the same measures were 50.6 °C and -36 kcal/mol.
For the sequence GATCATCCACATGATC ((((((....)))))), the Tm in data set [1] worked out at 46.4 °C. The folding enthalpy in data set [2] is -34.7 kcal/mol.
For GATCATCCCTATGATC ((((((....)))))), the Tm in data set [1] is 47.5 °C. Also, in data set [2], the folding enthalpy was -37.4 kcal/mol.
For GATCATCCGCATGATC ((((((....)))))) the same measures were 47.8 °C and -35.9 kcal/mol.
The matching figures for GATCATCCTCATGATC ((((((....)))))): 45.7 °C and -33.4 kcal/mol.
For GATCATCCTTATGATC ((((((....)))))) the same measures were 46.3 °C and -37 kcal/mol.
Regarding GATCATCGCATGATC ((((((...)))))), the Tm in data set [1] worked out at 49.6 °C. For the same sequence, the folding enthalpy in data set [2] was -31.4 kcal/mol.
For GATCATCTGAATGATC ((((((....)))))) the same measures were 46.3 °C and -33.6 kcal/mol.
The matching figures for GATCATCTGTATGATC ((((((....)))))): 47.1 °C and -36.2 kcal/mol.
The matching figures for GATCATGAGATGATC ((((((...)))))): 43.4 °C and -32.5 kcal/mol.
Consider GATCATGAGGATGATC ((((((....)))))), for which the Tm in data set [1] came to 43.7 °C. For the same sequence, the folding enthalpy in data set [2] is -38.4 kcal/mol.
For GATCATGATATGATC ((((((...)))))) the same measures were 48.4 °C and -31.3 kcal/mol.
On to GATCATGATTATGATC ((((((....)))))), for which the Tm in data set [1] came to 47.5 °C. Also, in data set [2], the folding enthalpy was -29.5 kcal/mol.
The matching figures for GATCATGCAAATGATC ((((((....)))))): 55.4 °C and -39.7 kcal/mol.
For GATCATGCAGATGATC ((((((....)))))) the same measures were 51.4 °C and -39.3 kcal/mol.
For GATCATGCCGATGATC ((((((....)))))) the same measures were 49.5 °C and -40.8 kcal/mol.
For GATCATGCGAATGATC ((((((....)))))), the Tm in data set [1] worked out at 53.8 °C. Also, the folding enthalpy in data set [2] was -46.8 kcal/mol.
With GATCATGCGTATGATC ((((((....)))))), the Tm in data set [1] came out at 48.3 °C. Further, the folding enthalpy in data set [2] was -39 kcal/mol.
For GATCATGCTCATGATC ((((((....)))))) the same measures were 51.3 °C and -44.1 kcal/mol.
Consider GATCATGGAAACATGGTC ((.((((....)))).)), for which the Tm in data set [1] was 46.6 °C. For the same sequence, in data set [2], the folding enthalpy was -25.8 kcal/mol.
For GATCATGGCCATGATC ((((((....)))))) the same measures were 56.3 °C and -49.5 kcal/mol.
For GATCATGGTGATGATC ((((((....)))))) the same measures were 49 °C and -39.4 kcal/mol.
In the case of GATCATGGTTATGATC ((((((....)))))), the Tm in data set [1] worked out at 48.3 °C. Moreover, the folding enthalpy in data set [2] is -40.7 kcal/mol.
For GATCATGTAAATGATC ((((((....)))))) the same measures were 56.6 °C and -38.9 kcal/mol.
For GATCATGTATATGATC ((((((....)))))) the same measures were 55.3 °C and -41.7 kcal/mol.
The matching figures for GATCATGTCGATGATC ((((((....)))))): 51 °C and -37.1 kcal/mol.
On to GATCATGTCTATGATC ((((((....)))))), for which the Tm in data set [1] was found to be 53.1 °C. Besides, the folding enthalpy in data set [2] is -38.9 kcal/mol.
With GATCATTAAATGATC ((((((...)))))), the Tm in data set [1] was determined as 44 °C. Moreover, the folding enthalpy in data set [2] is -28.6 kcal/mol.
For GATCATTAACATGATC ((((((....)))))) the same measures were 44.7 °C and -28.6 kcal/mol.
For GATCATTACTATGATC ((((((....)))))) the same measures were 48.6 °C and -41.7 kcal/mol.
For GATCATTCCCATGATC ((((((....)))))) the same measures were 46.8 °C and -42.6 kcal/mol.
For the sequence GATCATTCCGATGATC ((((((....)))))), the Tm in data set [1] was 49.1 °C. Further, the folding enthalpy in data set [2] is -41.3 kcal/mol.
In the case of GATCATTCGAATGATC ((((((....)))))), the Tm in data set [1] is 50.5 °C. In data set [2], the folding enthalpy is -46.8 kcal/mol.
The matching figures for GATCATTCTCATGATC ((((((....)))))): 47.1 °C and -32.8 kcal/mol.
The matching figures for GATCATTGACATGATC ((((((....)))))): 43.6 °C and -24.1 kcal/mol.
The matching figures for GATCATTGCGATGATC ((((((....)))))): 51.8 °C and -38.8 kcal/mol.
For the sequence GATCATTTAATGATC ((((((...)))))), the Tm in data set [1] turned out to be 48 °C. The folding enthalpy in data set [2] is -27.6 kcal/mol.
For GATCATTTAGATGATC ((((((....)))))) the same measures were 47.6 °C and -37.4 kcal/mol.
The matching figures for GATCATTTCTATGATC ((((((....)))))): 48.6 °C and -41.4 kcal/mol.
The matching figures for GATCATTTGAATGATC ((((((....)))))): 48.2 °C and -35.4 kcal/mol.
Regarding GATCATTTGTATGATC ((((((....)))))), the Tm in data set [1] is 47.4 °C. Also, the folding enthalpy in data set [2] was -36 kcal/mol.
